{"source": "ChEMBL document CHEMBL1949516", "about": "“Synthesis and antimycobacterial evaluation of N-substituted 3-aminopyrazine-2,5-dicarbonitriles” (Bioorg Med Chem Lett, 2012)", "key": {"[1]": {"assay": "Partition coefficient, log k of the compound", "format": "physicochemical", "conditions": "octanol/water", "summary_of_the_method": "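Capacity factor k measured by isocratic RP-HPLC on an end-capped non-polar C18 column, with methanol as organic modifier in the mobile phase. Value given as log k and used as a lipophilicity index converted to the logP scale.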"}, "[2]": {"tested_on": "Mycobacterium avium", "assay": "Antimycobacterial activity against Mycobacterium avium CNCTC My 152/73 after 14 days by microdilution panel method", "format": "functional", "conditions": "CNCTC My 152/73, 336 h", "summary_of_the_method": "(§1)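 Compounds dissolved in DMSO, diluted in Šula's semisynthetic medium in microdilution panels. Cultures grown in Šula's medium, pH 5.5, 37 °C. After 14 days incubation, activity read visually as MIC (µg/mL), also converted to µmol/L. Pyrazinamide run as standard.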"}, "[3]": {"tested_on": "Mycobacterium kansasii", "assay": "Antimycobacterial activity against Mycobacterium kansasii CNCTC My 235/80 after 6 days by microdilution panel method", "format": "functional", "conditions": "CNCTC My 235/80, 144 h", "summary_of_the_method": "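Microdilution panel; compounds dissolved in DMSO and diluted with Šula's semisynthetic medium. Cultures grown in Šula's semisynthetic medium, pH 5.5, 37 °C. After 6 days of incubation, MIC (µg/mL) read visually. MICs also converted to molar units (µmol/L). PZA run as standard.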"}, "[4]": {"tested_on": "Mycobacterium avium", "assay": "Antimycobacterial activity against Mycobacterium avium CNCTC My 80/72 after 14 days by microdilution panel method", "format": "functional", "conditions": "CNCTC My 80/72, 336 h", "summary_of_the_method": "as §1"}, "[5]": {"tested_on": "Mycobacterium tuberculosis", "assay": "Antimycobacterial activity against Mycobacterium tuberculosis H37Rv CNCTC My 331/88 after 14 days by microdilution panel method", "format": "functional", "conditions": "H37Rv CNCTC My 331/88, 336 h", "summary_of_the_method": "as §1"}, "[6]": {"assay": "Aqueous solubility of the compound", "format": "physicochemical", "conditions": "buffer"}}, "data": [{"compound": "NC(=O)c1cnccn1", "note": "[PYRAZINAMIDE]", "values": [{"measurement": "log K", "setting": "[1]", "result": 0.0514}, {"measurement": "MIC", "setting": "[2]", "result": "> 200", "unit": "mg/L"}, {"measurement": "MIC", "setting": "[3]", "result": "> 200", "unit": "mg/L"}, {"measurement": "MIC", "setting": "[4]", "result": "> 200", "unit": "mg/L"}, {"measurement": "MIC", "setting": "[5]", "result": 12.5, "unit": "mg/L"}]}, {"compound": "CCNc1nc(C#N)cnc1C#N", "values": [{"measurement": "log K", "setting": "[1]", "result": 0.6146}, {"measurement": "MIC", "setting": "[2]", "result": "> 200", "unit": "mg/L"}, {"measurement": "MIC", "setting": "[3]", "result": 200, "unit": "mg/L"}, {"measurement": "MIC", "setting": "[4]", "result": "> 200", "unit": "mg/L"}, {"measurement": "MIC", "setting": "[5]", "result": 100, "unit": "mg/L"}]}, {"compound": "CCCCCNc1nc(C#N)cnc1C#N", "values": [{"measurement": "log K", "setting": "[1]", "result": 0.7901}, {"measurement": "MIC", "setting": "[2]", "result": 100, "unit": "mg/L"}, {"measurement": "MIC", "setting": "[3]", "result": 100, "unit": "mg/L"}, {"measurement": "MIC", "setting": "[4]", "result": 100, "unit": "mg/L"}, {"measurement": "MIC", "setting": "[5]", "result": 50, "unit": "mg/L"}]}, {"compound": "N#Cc1cnc(C#N)c(NC2CCCC2)n1", "values": [{"measurement": "solubility", "setting": "[6]", "result": "Insoluble"}, {"measurement": "log K", "setting": "[1]", "result": 0.7273}, {"measurement": "MIC", "setting": "[2]", "result": "> 200", "unit": "mg/L"}, {"measurement": "MIC", "setting": "[3]", "result": "> 200", "unit": "mg/L"}, {"measurement": "MIC", "setting": "[4]", "result": "> 200", "unit": "mg/L"}, {"measurement": "MIC", "setting": "[5]", "result": "> 200", "unit": "mg/L"}]}, {"compound": "CCCCCCCCNc1nc(C#N)cnc1C#N", "values": [{"measurement": "log K", "setting": "[1]", "result": 1.1953}, {"measurement": "MIC", "setting": "[2]", "result": "> 200", "unit": "mg/L"}, {"measurement": "MIC", "setting": "[3]", "result": 100, "unit": "mg/L"}, {"measurement": "MIC", "setting": "[4]", "result": "> 200", "unit": "mg/L"}, {"measurement": "MIC", "setting": "[5]", "result": 25, "unit": "mg/L"}]}, {"compound": "N#Cc1cnc(C#N)c(NC2CCCCCC2)n1", "values": [{"measurement": "solubility", "setting": "[6]", "result": "Insoluble"}, {"measurement": "log K", "setting": "[1]", "result": 0.8789}, {"measurement": "MIC", "setting": "[2]", "result": "> 200", "unit": "mg/L"}, {"measurement": "MIC", "setting": "[3]", "result": "> 200", "unit": "mg/L"}, {"measurement": "MIC", "setting": "[4]", "result": "> 200", "unit": "mg/L"}, {"measurement": "MIC", "setting": "[5]", "result": "> 200", "unit": "mg/L"}]}, {"compound": "N#Cc1cnc(C#N)c(NC2CCCCC2)n1", "values": [{"measurement": "solubility", "setting": "[6]", "result": "Insoluble"}, {"measurement": "log K", "setting": "[1]", "result": 0.7896}, {"measurement": "MIC", "setting": "[2]", "result": "> 200", "unit": "mg/L"}, {"measurement": "MIC", "setting": "[3]", "result": "> 200", "unit": "mg/L"}, {"measurement": "MIC", "setting": "[4]", "result": "> 200", "unit": "mg/L"}, {"measurement": "MIC", "setting": "[5]", "result": "> 200", "unit": "mg/L"}]}, {"compound": "CCCCNc1nc(C#N)cnc1C#N", "values": [{"measurement": "log K", "setting": "[1]", "result": 0.7088}, {"measurement": "MIC", "setting": "[2]", "result": 100, "unit": "mg/L"}, {"measurement": "MIC", "setting": "[3]", "result": 100, "unit": "mg/L"}, {"measurement": "MIC", "setting": "[4]", "result": 100, "unit": "mg/L"}, {"measurement": "MIC", "setting": "[5]", "result": 100, "unit": "mg/L"}]}, {"compound": "CN1CCN(c2nc(C#N)cnc2C#N)CC1", "values": [{"measurement": "log K", "setting": "[1]", "result": 0.5946}, {"measurement": "MIC", "setting": "[2]", "result": "> 200", "unit": "mg/L"}, {"measurement": "MIC", "setting": "[3]", "result": "> 200", "unit": "mg/L"}, {"measurement": "MIC", "setting": "[4]", "result": "> 200", "unit": "mg/L"}, {"measurement": "MIC", "setting": "[5]", "result": "> 200", "unit": "mg/L"}]}, {"compound": "CCN(CC)c1nc(C#N)cnc1C#N", "values": [{"measurement": "log K", "setting": "[1]", "result": 0.6685}, {"measurement": "MIC", "setting": "[2]", "result": "> 200", "unit": "mg/L"}, {"measurement": "MIC", "setting": "[3]", "result": 100, "unit": "mg/L"}, {"measurement": "MIC", "setting": "[4]", "result": "> 200", "unit": "mg/L"}, {"measurement": "MIC", "setting": "[5]", "result": 100, "unit": "mg/L"}]}, {"compound": "CCCCCCNc1nc(C#N)cnc1C#N", "values": [{"measurement": "log K", "setting": "[1]", "result": 0.9133}, {"measurement": "MIC", "setting": "[2]", "result": 100, "unit": "mg/L"}, {"measurement": "MIC", "setting": "[3]", "result": 50, "unit": "mg/L"}, {"measurement": "MIC", "setting": "[4]", "result": 100, "unit": "mg/L"}, {"measurement": "MIC", "setting": "[5]", "result": 25, "unit": "mg/L"}]}, {"compound": "CNc1nc(C#N)cnc1C#N", "values": [{"measurement": "log K", "setting": "[1]", "result": 0.5859}, {"measurement": "MIC", "setting": "[2]", "result": "> 200", "unit": "mg/L"}, {"measurement": "MIC", "setting": "[3]", "result": 100, "unit": "mg/L"}, {"measurement": "MIC", "setting": "[4]", "result": "> 200", "unit": "mg/L"}, {"measurement": "MIC", "setting": "[5]", "result": 100, "unit": "mg/L"}]}, {"compound": "N#Cc1cnc(C#N)c(Cl)n1", "values": [{"measurement": "log K", "setting": "[1]", "result": 0.5792}, {"measurement": "MIC", "setting": "[2]", "result": 100, "unit": "mg/L"}, {"measurement": "MIC", "setting": "[3]", "result": "> 200", "unit": "mg/L"}, {"measurement": "MIC", "setting": "[4]", "result": 100, "unit": "mg/L"}, {"measurement": "MIC", "setting": "[5]", "result": 25, "unit": "mg/L"}]}, {"compound": "N#Cc1cnc(C#N)c(N2CCOCC2)n1", "values": [{"measurement": "log K", "setting": "[1]", "result": 0.583}, {"measurement": "MIC", "setting": "[2]", "result": "> 200", "unit": "mg/L"}, {"measurement": "MIC", "setting": "[3]", "result": 200, "unit": "mg/L"}, {"measurement": "MIC", "setting": "[4]", "result": "> 200", "unit": "mg/L"}, {"measurement": "MIC", "setting": "[5]", "result": 200, "unit": "mg/L"}]}, {"compound": "CCCNc1nc(C#N)cnc1C#N", "values": [{"measurement": "log K", "setting": "[1]", "result": 0.6497}, {"measurement": "MIC", "setting": "[2]", "result": 200, "unit": "mg/L"}, {"measurement": "MIC", "setting": "[3]", "result": 200, "unit": "mg/L"}, {"measurement": "MIC", "setting": "[4]", "result": 200, "unit": "mg/L"}, {"measurement": "MIC", "setting": "[5]", "result": 200, "unit": "mg/L"}]}, {"compound": "CCCCCCCNc1nc(C#N)cnc1C#N", "values": [{"measurement": "log K", "setting": "[1]", "result": 1.0243}, {"measurement": "MIC", "setting": "[2]", "result": "> 200", "unit": "mg/L"}, {"measurement": "MIC", "setting": "[3]", "result": "> 200", "unit": "mg/L"}, {"measurement": "MIC", "setting": "[4]", "result": "> 200", "unit": "mg/L"}, {"measurement": "MIC", "setting": "[5]", "result": 12.5, "unit": "mg/L"}]}]}
